Assay outcomes as filed in PubChem BioAssay.
Hits are enriched below; roughly 2.2% of the tested compounds scored in any of these assays.
DAGLB inh: diacylglycerol lipase beta (human) inhibition; HEK293T DAGLB membrane lysate, EnzChek fluorogenic substrate; inhibition, % at 5.17 µM; 340,000 compounds, 0.059% hits; AID 504411; in the data active = inhibition above about 34%;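 note: 0% = enzyme with vehicle and 100% = wells lacking enzyme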
Target sequence (Q8NCG7 whole entry, looked up): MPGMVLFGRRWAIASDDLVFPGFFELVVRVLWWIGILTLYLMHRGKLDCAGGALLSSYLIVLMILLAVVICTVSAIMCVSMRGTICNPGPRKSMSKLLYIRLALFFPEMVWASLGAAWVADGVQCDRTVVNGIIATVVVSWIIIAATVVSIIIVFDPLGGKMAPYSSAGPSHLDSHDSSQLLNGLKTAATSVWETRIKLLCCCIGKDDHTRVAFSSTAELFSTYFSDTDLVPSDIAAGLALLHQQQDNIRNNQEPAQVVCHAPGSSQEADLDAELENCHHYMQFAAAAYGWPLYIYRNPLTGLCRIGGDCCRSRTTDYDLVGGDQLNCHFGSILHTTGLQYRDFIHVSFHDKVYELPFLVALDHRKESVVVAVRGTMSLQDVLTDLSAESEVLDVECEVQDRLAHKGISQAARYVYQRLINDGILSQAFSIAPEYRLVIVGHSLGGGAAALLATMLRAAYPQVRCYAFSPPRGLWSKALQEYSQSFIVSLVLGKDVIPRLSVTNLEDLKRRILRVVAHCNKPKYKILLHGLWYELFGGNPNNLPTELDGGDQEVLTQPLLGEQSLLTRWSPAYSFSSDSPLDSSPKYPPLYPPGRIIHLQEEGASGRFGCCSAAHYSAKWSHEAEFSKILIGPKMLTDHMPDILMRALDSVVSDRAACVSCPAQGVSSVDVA
DNA FID counter: counter-screen for HCV NS3 helicase inhibitors: DNA intercalator displacement | DNA fluorescent intercalator displacement, fluorescence | inhibition, % at 7.9 µM | 290,000 compounds, 0.17% hits | AID 1845; in the data active = inhibition above about 37%;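 note: 0% = vehicle and 100% = reference compound; higher means more ethidium bromide displaced from hairpin DNA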
GRK2 inh: human GRK2 inhibition via aptamer displacement; P25098; 330,000 compounds, 0.59% hits; bead flow cytometry, FAM-aptamer displacement from GRK2; AID 488847; inhibition of aptamer binding, % at 10 µM;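 active = inhibition of aptamer binding above 40%, roughly 3 SD of noise, on plates passing a quality check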;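 note: median bead fluorescence of bound FAM aptamer so fluorescent compounds give negative values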
HCV NS3 hel inh: blocks Hepatitis C virus NS3 helicase unwinding; inhibition, % at 10.9 µM; 290,000 compounds, 0.56% hits; NS3 helicase DNA unwinding, Cy5 molecular beacon fluorescence;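 active = inhibition above the mean of all tested compounds plus 3 SD, set per campaign, cut at about 35% in these data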;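 note: 0% = DMSO wells and 100% = thioflavine S control wells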
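Test system: hepatitis C virus NS3 helicase domain fragment enzyme. Also added: annealed dual-labelled DNA beacon duplex, ATP-started. Timing: 60 min unwinding reaction at 25 °C after ATP addition. Technique: Cy5 fluorescence. Measure: % inhibition of unwinding.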
core dimer inh: HCV core protein dimerization inhibition. TR-FRET GST/Flag-core106 dimerization, 1536-well. inhibition, % at 5 µM. 300,000 compounds, 0.33% hits. AID 1899;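 active = inhibition above the mean of all tested compounds plus 3 SD, set per screening campaign, cut at about 45% in these data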
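Material: Tagged HCV core106 pair (GST and Flag) | Amount: GST-core106 13.5 nM, Flag-core106 17 nM | Medium: KF-containing HEPES buffer, pH 7.45, DTT, CHAPS, BSA | Reagent: Eu donor and XL665 acceptor anti-tag antibodies | Schedule: 4 h at 22.5 °C | Technique: Time-resolved FRET, ex 340 nm, em 617 and 671 nm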
GPR7 antag: blocks human GPR7 receptor signaling; P48145; GPR7-expressing cells, fluorescence antagonist assay; inhibition, % at 4.4 µM; 290,000 compounds, 1.1% hits; AID 1861; in the data active = inhibition above about 16%, passing the limit was not always enough;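 note: cells stimulated with the agonist NPW; 0% = agonist with vehicle and 100% = vehicle without agonist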
GRK2 inh confirm: human GRK2 inhibition confirmation, cherry pick 1; bead-bound GRK2, FAM-aptamer displacement, flow cytometry; 2,000 compounds, 4% hits; shares compounds with GRK2 inh; aptamer displacement, % at 10 µM;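 active = aptamer displacement above 40%, near three times the noise of non-fluorescent compounds, on plates passing quality checks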;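 note: negative values mostly reflect intrinsic compound fluorescence rather than true enhancement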
Aptamer quench: fluorescent aptamer quenching in GRK2 counter-screen dose response | fluorescence change (kMESF span), kMESF (concentration not given with the values) | Fluorescent RNA aptamer beads, flow cytometry; stronger effect = higher value | shares compounds with GRK2 inh | 110 tested, under 10 active;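 active = compounds whose bead fluorescence drops by more than 37 kMESF across the dose range, marking them as dye quenchers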
FAM quench CP1: aptamer fluorescence quenching in GRK2 counter-screen; AID 504580; Carboxyfluorescein RNA aptamer on beads, flow cytometry quenching; stronger effect = lower value; fluorescence response (% of DMSO), % at 10 µM; 2,000 tested, under 10 active; shares compounds with GRK2 inh;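 active = compounds that quench the bead-bound fluorescent RNA probe, cutting fluorescence to under half of the solvent control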;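 note: counterscreen run without GRK2 so only probe quenching by compound is measured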
GRK2 CP2: confirmation of human GRK2 inhibitors binding RNA aptamer site. inhibition of aptamer binding, % at 10 µM. shares compounds with GRK2 inh. 360 tested, under 10 active. bead-bound GRK2, FAM-aptamer displacement, flow cytometry;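 active = inhibition of aptamer binding above 40%, about triple the noise seen with nonglowing compounds, on plates passing quality control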;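 note: negative values mostly come from compounds that fluoresce themselves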
Aptamer quench 2: aptamer fluorescence quenching in GRK2 counter-screen dose response. shares compounds with GRK2 inh. Streptavidin beads, FAM-RNA aptamer fluorescence quenching, flow cytometry. change in fluorescence (kMESF span), kMESF (test concentration not listed). 25 tested, under 10 active. AID 504819;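 active = compounds quenching the bead-bound labeled aptamer, with fluorescence dropping by more than 37 kMESF over the dose range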
FAM quench CP2: aptamer fluorescence quenching in GRK2 counter-screen | shares compounds with GRK2 inh | carboxyfluorescein RNA aptamer beads, flow cytometry quenching; stronger effect = lower value | fluorescence response vs DMSO, % at 10 µM | 360 tested, under 10 active | AID 588494;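 active = response vs DMSO under 50%, meaning signal dropped by over half, treated as fluorescence quencher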;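 note: labelled aptamer on streptavidin beads without GRK2 as a quench counter-screen; 100% = bead fluorescence of DMSO wells and lower means quenching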
FAM quench DR: aptamer fluorescence quenching in GRK2 powder counter-screen. 35 tested, under 10 active. AID 588496. Bead-bound FAM RNA aptamer fluorescence quenching, flow cytometry; stronger effect = lower value. shares compounds with GRK2 inh. fluorescence ratio to DMSO, % at 11.1 µM;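 active = compounds that dim the fluorescent label, raw bead signal shifting by over 33 units between lowest and highest dose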
* marks the source's active call; other numbers are inactive results; · = not tested or not shown.

SMILES	DAGLB inh	DNA FID counter	GRK2 inh	HCV NS3 hel inh	core dimer inh	GPR7 antag	GRK2 inh confirm	FAM quench CP1	others
O=c1[nH]c(=S)[nH]cc1Oc1ccc(Br)cc1Br	2	·	·	·	·	·	·	·
C=CCOC(=O)C1=C(C)NC(C)=C(C(=O)OCC=C)C1c1ccco1	-3	-21	3	-13	0	-21	·	·
C=CCNC(=S)NNC(=O)C(CCCC)CC(O)COCC(C)C (centres undefined)	-2	-9	45*	-1	-1	-2	4	101
Cc1ccccc1NC(=O)CCS(=O)(=O)c1ccc(Br)s1	-2	-7	67*	5	-3	7	38	100	Aptamer quench=12;FAM quench DR=95
Cc1ccc(C(=O)NCCCNCCCNC(=O)c2ccc(C)nc2)cn1	1	4	45*	3	0	-8	0	98
CCCc1nnc(NC(=O)CCS(=O)(=O)c2ccccc2)s1	-1	-10	13	1	-13	-4	18	99
CCOc1ccc(CNC(=O)c2cccc(NC(=O)C3=C(C)OCCS3)c2)cc1	-1	-39	0	10	-12	-2	0	99
O=C(NCc1ccc(Cl)cc1)C(=O)c1cn(CC(=O)N2CCOCC2)c2ccccc12	0	-38	45*	-17	3	1	2	105
CCOc1ccc2nc(NC3=NC(c4ccc(OC)cc4)CC(=O)N3)nc(C)c2c1 (centres undefined)	-2	-28	38	-36	11	-10	-25	107
C#CCn1c(=O)cc(C)c2ccccc21	0	-2	47*	-1	-1	-6	2	102
O=C(Nc1ccccc1C(=O)O)/C(=C/c1ccc([N+](=O)[O-])cc1)NC(=O)c1ccc(Br)o1	1	-15	80*	5	5	-14	0	102
COc1ccc(CNC(=O)COC(=O)c2ccc3c(c2)OCCO3)cc1	-3	-9	58*	1	-3	1	-4	104
C#CCOCCOCCOCCNc1nc(N2CCN(C(=O)[C@H]([C@@H](C)CC)n3cc([C@@H](N)CC(C)C)nn3)CC2)nc(N2CCN(C(=O)[C@H](Cc3ccc(O)cc3)n3cc([C@@H](N)C(C)CC)nn3)CC2)n1 (some centres undefined)	2	35	3	-69	-19	-16	·	·
COc1ccc(-c2c(C#CC(C)(C)O)c3ccccc3n2C)cc1	-3	·	94*	·	·	·	·	·	GRK2 CP2=-11;FAM quench CP2=96
Cc1cccc(N2CCN(C(=O)CCS(=O)(=O)c3ccc(Br)cc3)CC2C)c1 (centres undefined)	0	-44	78*	-3	-53	-7	57*	102	Aptamer quench=10;FAM quench DR=100
CC1Sc2ccc(S(=O)(=O)CCC(=O)Nc3cc(F)ccc3F)cc2NC1=O (centres undefined)	1	-18	0	11	4	-12	·	·	GRK2 CP2=-2;FAM quench CP2=102
COC(=O)c1ccccc1NC(=O)CCS(=O)(=O)c1ccc(Br)s1	-5	-2	3	4	-5	-1	0	103	Aptamer quench=1.2;FAM quench DR=99
CSc1ccccc1OCc1cc(C(=O)NCc2ccc(C)s2)no1	-6	-24	0	2	4	-23	·	·
COc1ccc(C(=O)NCCOC(C)C)cc1OC1CCN(C(C)=O)CC1	3	-10	1	7	-61	-10	·	·
COc1ccc(CCN(C)C(=O)C2CCCN(C3CCN(Cc4ccccc4)CC3)C2)cc1OC (centres undefined)	-6	16	1	3	9	-8	·	·
C#CCSc1nc2sc3c(c2c(=O)n1C)CCC3	-4	-9	55*	-6	0	2	53*	164	Aptamer quench=4;GRK2 CP2=67*;Aptamer quench 2=-2.9;FAM quench CP2=102;FAM quench DR=99
COc1ccc(OC)c(N2C(=O)[C@@H]3C(c4ccccc4Cl)=NO[C@@H]3C2=O)c1	-5	-21	70*	14	77*	-5	98*	96	Aptamer quench=2.4
COCCNCCCOc1ccc(C(C)(C)c2ccccc2)cc1	-2	9	100*	-41	-5	-5	·	·	GRK2 CP2=-1;FAM quench CP2=101
O=C(NCCc1ccc(F)cc1)c1cccc2c1C(=O)c1ccc(N3CCC(Cc4ccccc4)CC3)cc1S2(=O)=O	-9	·	5	·	·	·	2	109
CNC(=O)c1c(NC(=O)CCS(=O)(=O)c2ccccc2)sc2c1CCN(C(=O)OC)C2	1	·	30	·	3	·	·	·	GRK2 CP2=13;FAM quench CP2=104
SMILES	DAGLB inh	DNA FID counter	GRK2 inh	HCV NS3 hel inh	core dimer inh	GPR7 antag	GRK2 inh confirm	FAM quench CP1	others
CC(=O)C1=C(O)C(=O)N(Cc2ccccc2)C1c1cccc([N+](=O)[O-])c1 (centres undefined)	8	-10	1	10	-8	-5	·	·
CCN(CC)c1ccc(NC(=O)CCS(=O)(=O)c2ccc(Br)cc2)c(C)c1	2	-28	83*	30	-13	-13	73*	91	Aptamer quench=55*;Aptamer quench 2=4.6;FAM quench DR=98
N#Cc1cccc(NC(=O)CNc2cccc(S(=O)(=O)N3CCCCC3)c2)c1	1	·	0	·	5	·	1	102
CNC(=O)NC(=O)COC(=O)c1n[nH]c2ccccc12	-3	-1	45*	-1	-4	-1	0	98
COc1ccc(CNC(=O)C2CCCN(S(=O)(=O)c3c(C)noc3/C=C/N(C)C)C2)cc1 (centres undefined)	4	-37	5	-4	1	-16	3	99
COc1ccnc(Oc2ccc(F)cc2)c1C(=O)N/C=N/OCc1ccc(F)cc1Cl	-3	-2	1	0	11	-8	·	·
O=C(O)C1C2C=CC(C3CC23)C1C(=O)O (centres undefined)	1	-4	18	0	-2	-21	·	·	GRK2 CP2=6;FAM quench CP2=101
Cn1nc(C(F)(F)F)c(C(=O)Nc2ccc(F)cc2F)c1Cl	-1	1	47*	12	3	-14	-1	98
O=C(Nc1cccc(-c2nc3ncccc3o2)c1)c1sc2cc(Cl)ccc2c1Cl	0	-1	75*	1	0	2	-1	105
O=C(NCc1ccccc1Cl)C1CCCN(S(=O)(=O)c2cccc3nonc23)C1 (centres undefined)	0	-14	1	6	11	-6	0	96
CC(=O)n1c(=O)c2ccccc2c(=O)n1-c1ccccc1	1	-4	23	0	5	-13	-29	213
